This note sets out measurements from ChEMBL document CHEMBL3865787, “Combinatorial synthesis, in silico, molecular and biochemical studies of tetrazole-derived organic selenides with increased selectivity against hepatocellular carcinoma” (Eur J Med Chem, 2016).

The source made the active and inactive calls. The rule behind the calls is not given here.

Series [1] can be described thus: Cytotoxicity against human HepG2 cells assessed as reduction in cell viability after 48 hrs by MTT assay. Type of series: functional, cell-based. The note with it: HepG2, 48 h. Put shortly:
(§1)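 Cells were grown in DMEM with 10% calf serum and seeded at 50,000 cells/mL. They grew 2 days at 37 °C, 10% CO2, then took serial compound dilutions for 48 h. MTT (final 0.5 mg/mL) ran 2 h; formazan was washed, dissolved in DMSO and read at 590 nm. IC50 was taken from dose-response curves as the mean of two parallel experiments. 5-FU was the positive control. TI = IC50 WI-38/IC50 HepG2.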

Series [2] in a line: Cytotoxicity against human WI38 cells assessed as reduction in cell viability after 48 hrs by MTT assay. It is filed as toxicity, cell-based, WI-38. Summed up: as §1
Series [3] can be described thus: Antioxidant activity assessed as DPPH radical scavenging activity at 1 uM after 30 mins in absence of light by spectrophotometric analysis. It is filed as functional. Put shortly:
(§2)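 Compounds were dissolved in methanol at 1 µM, and 200 µL was added to 0.4 mL of 0.1 mM DPPH in methanol. Mixtures stood 30 min in the dark and were read at 517 nm against a blank (no DPPH). The negative control used methanol in place of compound. I% = (Ablank − Asample)/Ablank × 100. Ascorbic acid was the reference. Means of 3 replicates.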

Series [4] is described as follows: Antioxidant activity assessed as DPPH radical scavenging activity at 1 uM after 30 mins in absence of light by spectrophotometric analysis relative to ascorbic acid. It is filed as functional. Summed up:
as §2

Series [5] can be described thus: Cytotoxicity against human MCF7 cells assessed as reduction in cell viability after 48 hrs by MTT assay. It is filed as functional, cell-based. The following applies: MCF7, 48 h. Put shortly: as §1
The nature of series [6]: Pro-oxidant activity as bleomycin-Fe2+ induced calf thymus DNA damage measured as absorbance at 2 mM after 1 hr by thiobarbituric acid-based assay. Type of series: ADME. More on the design: unit not given here. The note with it: cattle, 2000 µM. Summed up: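 The mix held calf thymus DNA 0.5 mg/mL, bleomycin sulfate 0.05 mg/mL, MgCl2 5 mM, FeCl3 50 mM and sample 2 mM. Ascorbic acid was the positive control. Capped tubes were heated at 80 °C for 30 min, ice-cooled, shaken and centrifuged. DNA damage was read as the increase in absorbance at 532 nm. Means of 3 replicates.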

Series [7] is described as follows: Therapeutic index, ratio of IC50 for human WI38 cells to IC50 for human HepG2 cells. It is filed as cell-based. The note with it: WI38 cells and HepG2 cells, read-out: Ratio IC50. Summed up:
as §1

A short description of series [8]: Glutathione peroxidase-like activity assessed as decrease in H2O2 reduction at 41 uM preincubated with compound followed by H2O2 addition after 3 mins by spectrophotometry based NADPH-reductase coupled assay. Summed up: (§3)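 Buffer: 50 mM phosphate with 0.1% Triton X-100, plus NADPH reagent (24 µmol glutathione, 12 U glutathione reductase, 4.8 µmol NADPH). Compound was at 41 µM and the reaction was started with 0.8 mM H2O2. A340 was followed for 3 min, giving ΔA/min. Rates were corrected for background H2O2/GSH reaction, and for compound absorbance where colored. Ebselen (41 µM) served as reference.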

Series [9] is described as follows: Glutathione peroxidase-like activity assessed as decrease in H2O2 reduction at 41 uM preincubated with compound followed by H2O2 addition after 3 mins by spectrophotometry based NADPH-reductase coupled assay relative to ebselen. Put shortly:
as §3

A short description of series [10]: Downregulation of Ki67 expression in human HepG2 cells at IC50 after 48 hrs by ELISA. It is filed as functional, cell-based. Put shortly:
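They were detached with trypsin and lysed by four rounds of ultrasonication before Ki-67 measurement. Comparison was with untreated cells; mean ± SD, ANOVA with LSD/Dunnett post hoc.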

The nature of series [11]: Downregulation of Bcl2 expression in human HepG2 cells at IC50 after 48 hrs by ELISA. Type of series: functional, cell-based. Summed up: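 For ELISA, lysates had biotin conjugate 2 h at 25 °C, then streptavidin-HRP 1 h at 25 °C, read at 450 nm. Comparison was with untreated cells; mean ± SD, ANOVA with LSD/Dunnett post hoc.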
Series [12] in a line: Upregulation of caspase-8 expression in human HepG2 cells at IC50 after 48 hrs by ELISA. It is filed as functional, cell-based. Summed up:
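Cells were trypsinized and lysed by liquid-nitrogen freeze–thaw. Lysates were incubated with HRP-conjugated anti-caspase-8 antibody for 30 min at 37 °C, with ELISA read-out at 450 nm. Levels were compared against untreated cells; mean ± SD, ANOVA with LSD/Dunnett post hoc.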

As for `CC(C)C(Nc1ccc([Se][Se]c2ccc(NC(c3nnnn3C(C)(C)C)C(C)C)cc2)cc1)c1nnnn1C(C)(C)C` (centres undefined), the IC50 in [1] was 37 µM; in series [5], not below 100 µM. Further, the IC50 at 48 h in series [2] was not below 100 µM. Also, the values for the Activity in series [3] and in [6] were 38.6% and 67, respectively. Besides, in series [4], the fold change (FC) stood at 0.4. Also, the selectivity ratio in [7] was more than 3.

Consider `O=C1O[C@H]([C@@H](O)CO)C(O)=C1O` [ASCORBIC ACID], for which the Activity in series [3] stood at 96.5%; in series [6], 310.

Take `c1cc([Se][Se]c2ccc(NCc3nnnn3C3CCCCC3)cc2)ccc1NCc1nnnn1C1CCCCC1`: the half-maximal inhibitory concentration (IC50) in series [1] and in series [5] was not below 100 µM each time. The IC50 at 48 h in series [2] turned out to be 68 µM. Besides, the Activity in series [3] amounted to 19.4%; in [6], 96. Further, in [4], the fold change (FC) came out at 0.2. In addition, in [8], the result was Active.

For `COc1ccc(Cn2nnnc2C(Nc2ccc([Se][Se]c3ccc(NC(c4ccc(C)cc4)c4nnnn4Cc4ccc(OC)cc4OC)cc3)cc2)c2ccc(C)cc2)c(OC)c1` (centres undefined), the fold change (FC) in series [9] was less than 5; in series [4], 0.2. The IC50 in series [1] and in series [5] was not below 100 µM each time. In series [2], the IC50 at 48 h was not below 100 µM. Also, the Activity in series [3] is 22.1%; in series [6], 130. Also, the result in series [8] was Active.

As to `CC(=O)N(c1ccc([Se]C2=CC(=O)c3ccccc3C2=O)cc1)C(C(=O)NC(C)(C)C)c1ccc(C)cc1` (centres undefined), the IC50 in [1] is 53 µM; in series [5], 34 µM. For the same compound, the IC50 at 48 h in series [2] was determined as 29 µM. Besides, the outcome in series [10], in series [11] and in series [12] was Active. Besides, the selectivity ratio in series [7] is more than 0.5.

In the case of `CC(C)(C)n1nnnc1C(Nc1ccc([Se][Se]c2ccc(NC(c3ccco3)c3nnnn3C(C)(C)C)cc2)cc1)c1ccco1` (centres undefined), the values for the fold change (FC) in [9] and in series [4] were less than 5 and 0.3, respectively. Besides, the results for the IC50 in series [1] and in series [5] were 51 µM and 14 µM, respectively. For the same compound, the IC50 at 48 h in [2] stood at 11 µM. Further, the results for the Activity in [3] and in series [6] were 24% and 108, respectively. The outcome in series [8] was Active.

In the case of `O=c1[nH]cc(F)c(=O)[nH]1` [FLUOROURACIL], the IC50 is 8 µM in series [1] and 3 µM in series [5]. In addition, in series [2], the IC50 at 48 h was determined as 4 µM. Besides, in series [7], the selectivity ratio turned out to be 0.5.

With `COC(CC(OC)OC)Cn1nnnc1C(Nc1ccc([Se][Se]c2ccc(NC(c3nnnn3CC(CC(OC)OC)OC)C(C)C)cc2)cc1)C(C)C` (centres undefined), the IC50 in series [1] was 47 µM; in series [5] it was not below 100 µM. The IC50 at 48 h in [2] is not below 100 µM. Also, the Activity in series [3] is 26.3%; in [6] it was 94. Moreover, the fold change (FC) in series [4] was determined as 0.3. Also, the selectivity ratio in series [7] was more than 2. Besides, the result in series [8] was Active.

Turning to `CC1=C([Se]c2ccc(NCc3nnnn3C(C)(C)C)cc2)C(=O)c2ccccc2C1=O`, the IC50 in series [1] is 33 µM; in series [5] it was 42 µM. For the same compound, in series [2], the 50% inhibitory concentration (IC50) at 48 h stood at 48 µM. For the same compound, the Activity in series [3] worked out at 69%; in series [6], 103. In series [4], the fold change (FC) worked out at 0.8. The selectivity ratio in [7] came out at 1.5.

`COc1ccc(-n2nnnc2C(Nc2ccc([Se][Se]c3ccc(NC(c4nnnn4-c4ccc(OC)cc4)C(C)C)cc3)cc2)C(C)C)cc1` (centres undefined): the IC50 in series [1] and in series [5] was not below 100 µM each time. For the same compound, in series [2], the IC50 at 48 h was not below 100 µM. Moreover, the values for the Activity in [3] and in series [6] were 30.5% and 77, respectively. The fold change (FC) in series [4] was 0.3.

Turning to `c1coc(C(Nc2ccc([Se][Se]c3ccc(NC(c4ccco4)c4nnnn4C4CCCCC4)cc3)cc2)c2nnnn2C2CCCCC2)c1` (centres undefined), the fold change (FC) in series [9] is less than 5; in series [4], 0.5. The figures for the IC50 in [1] and in [5] were 36 µM and not below 100 µM, respectively. The IC50 at 48 h in series [2] came to 83 µM. Moreover, the Activity is 49.5% in [3] and 222 in [6]. Besides, the selectivity ratio in [7] was found to be 2. In addition, the outcome in series [8] was Active.

For the compound `COc1ccc(Cn2nnnc2C(Nc2ccc([Se][Se]c3ccc(NC(c4nnnn4Cc4ccc(OC)cc4OC)C(C)C)cc3)cc2)C(C)C)c(OC)c1` (centres undefined), the fold change (FC) was less than 5 in series [9] and 0.3 in series [4]. The IC50 turned out to be 2 µM in [1] and 70 µM in series [5]. In [2], the IC50 at 48 h is 64 µM. Further, the Activity in series [3] was determined as 31.8%; in series [6], 81. In series [7], the selectivity ratio amounted to 32. The result in series [8] was Active.

Consider `CC1=C([Se]c2ccc(NC(c3ccco3)c3nnnn3C(C)(C)C)cc2)C(=O)c2ccccc2C1=O` (centres undefined), for which the IC50 was 9 µM in series [1] and not below 100 µM in series [5]. In addition, in series [2], the IC50 at 48 h was determined as 5 µM. Also, the Activity in [3] was found to be 95.3%; in series [6] it was 138. Also, the outcome in series [10], in series [11] and in series [12] was Active. In series [4], the fold change (FC) was 1. In addition, the selectivity ratio in [7] was found to be 0.6.

For the compound `Cc1ccc(C(Nc2ccc([Se][Se]c3ccc(NC(c4ccc(C)cc4)c4nnnn4C(C)(C)C)cc3)cc2)c2nnnn2C(C)(C)C)cc1` (centres undefined), the IC50 came out at 46 µM in series [1] and 62 µM in [5]. In addition, in [2], the IC50 at 48 h came out at 41 µM. For the same compound, the Activity in [3] worked out at 30.4%; in series [6], 98. Moreover, the fold change (FC) in series [4] was determined as 0.3.

In the case of `CC(C)(C)n1nnnc1CNc1ccc([Se][Se]c2ccc(NCc3nnnn3C(C)(C)C)cc2)cc1`, the IC50 was 44 µM in [1] and 28 µM in [5]. For the same compound, the half-maximal inhibitory concentration (IC50) at 48 h in series [2] stood at 21 µM. Besides, the Activity in series [3] worked out at 44.3%; in series [6], 93. For the same compound, the fold change (FC) in [4] amounted to 0.5. Further, the outcome in [8] was Active.

As to `Cc1ccc(C(Nc2ccc([Se][Se]c3ccc(NC(c4ccc(C)cc4)c4nnnn4C4CCCCC4)cc3)cc2)c2nnnn2C2CCCCC2)cc1` (centres undefined), the values for the IC50 in series [1] and in series [5] were not below 100 µM and 78 µM, respectively. The IC50 at 48 h in series [2] came to 56 µM. Moreover, the Activity amounted to 22.9% in [3] and 79 in series [6]. Further, in series [4], the fold change (FC) is 0.3.

Regarding `CC(C)C(Nc1ccc([Se][Se]c2ccc(NC(c3nnnn3C3CCCCC3)C(C)C)cc2)cc1)c1nnnn1C1CCCCC1` (centres undefined), the results for the IC50 in series [1] and in [5] were not below 100 µM and 52 µM, respectively. The IC50 at 48 h in series [2] worked out at 43 µM. For the same compound, the Activity was 22.9% in [3] and 99 in series [6]. Besides, the fold change (FC) in series [4] was found to be 0.2.

With `CC(C)C(Nc1ccc([Se][Se]c2ccc(NC(c3nnnn3Cc3ccccc3)C(C)C)cc2)cc1)c1nnnn1Cc1ccccc1` (centres undefined), the IC50 in series [1] was 10 µM; in series [5], not below 100 µM. For the same compound, the IC50 at 48 h in [2] is not below 100 µM. Further, the Activity in series [3] was 20.5%; in series [6], 92. Also, the outcome in [10], in series [11] and in series [12] was Active. The fold change (FC) in series [4] came to 0.2. Also, in series [7], the selectivity ratio was more than 10.

In the case of `COc1ccc(Cn2nnnc2C(Nc2ccc([Se][Se]c3ccc(NC(c4ccco4)c4nnnn4Cc4ccc(OC)cc4OC)cc3)cc2)c2ccco2)c(OC)c1` (centres undefined), the IC50 in series [1] and in series [5] was not below 100 µM each time. Further, in series [2], the IC50 at 48 h was 88 µM. Besides, the Activity was found to be 18.8% in series [3] and 81 in [6]. Further, in series [4], the fold change (FC) is 0.2. The result in series [8] was Active.
